Assay outcomes (PubChem)
CHO parental Ca: ATP-evoked calcium signal inhibitors, parental CHO, primary screen, counter-screen for OX1R antagonist project, cell-based, fluorescence, Fluo-8 calcium dye; AID 463079, 2010; 0.63% of 330,000 active; parental CHO-K1, ATP-induced calcium, Fluo-8 fluorescence; inhibition, % at 5.6 µM;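 active = inhibition above that plate's mean sample inhibition plus 3 SD, cut at about 26% in these data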;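 also: 0% = ATP-challenged DMSO wells and 100% = DMSO wells without ATP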
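Test system: untransfected parental CHO cell line; also added: ATP stimulus; dosing: 5.6 µM, single dose; signal: calcium-sensitive Fluo-8 fluorescence; measure: percent inhibition of ATP-evoked calcium rise, normalized to controls; benchmarks: low control ATP plus DMSO, high control DMSO only; replication: one well per compound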
OX1R antag-1: antagonists of human orexin 1 receptor (OX1R); Orexin/Hypocretin receptor type 1 (Homo sapiens), O43613; OX1R-expressing cells, FRET antagonist read-out; inhibition, % at 6.6 µM; 1.8% of 330,000 active; in the data active = inhibition mostly above about 38%, no sharp cut-off; inactive = mostly below about 40%;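 also: 0% = agonist challenge alone and 100% = reference antagonist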
GPR7 antag: GPR7 receptor antagonists, primary screen, cell-based, fluorescence, single concentration | Neuropeptides B/W receptor type 1 (Homo sapiens), P48145 | GPR7-expressing cells, fluorescence antagonist assay | inhibition, % at 4.4 µM | 1.1% of 290,000 active | AID 1861, 2009; in the data active = inhibition above about 16%, passing the limit was not always enough;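 also: cells stimulated with the agonist NPW; 0% = agonist with vehicle and 100% = vehicle without agonist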
Target sequence (P48145 whole entry, looked up): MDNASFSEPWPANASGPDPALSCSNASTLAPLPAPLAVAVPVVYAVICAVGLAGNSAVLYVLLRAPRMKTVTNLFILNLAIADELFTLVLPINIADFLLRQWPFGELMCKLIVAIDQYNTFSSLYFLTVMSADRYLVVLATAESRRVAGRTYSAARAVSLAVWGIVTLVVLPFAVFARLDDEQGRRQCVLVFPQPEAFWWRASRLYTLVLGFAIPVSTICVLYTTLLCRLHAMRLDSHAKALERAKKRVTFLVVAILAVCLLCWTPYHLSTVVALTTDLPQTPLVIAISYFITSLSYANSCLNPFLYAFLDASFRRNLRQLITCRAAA
OX1R antag-2: OX1R (HCRTR1) antagonists, primary screen, fluorescence, CHO/OX1R cells, Fluo-8 calcium, orexin A; Fluo-8 calcium fluorescence; 0.43% of 330,000 active; AID 434989, 2010; inhibition, % at 5 µM;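 active = inhibition above its plate's threshold, mean inhibition of all tested compounds on the plate plus 3 SD, cut at about 37% in these data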;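 also: 0% = orexin A challenge wells and 100% = SB-334867-A antagonist wells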
TAAR1 antagonist: human TAAR1 antagonists, primary screen, Fluo-8 calcium fluorescence, CHO RD-HGA16 cells; Trace amine-associated receptor 1 (Homo sapiens), Q96RJ0; inhibition, % at 3 µM; antagonist; 1.5% of 360,000 active; AID 624466, 2012;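 active = inhibition above a per-plate cutoff, the mean inhibition of test compounds on that plate plus 3 SD, cut at about 49% in these data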;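 also: 0% = DMSO plus EC80 beta-PEA response and 100% = DMSO alone without agonist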
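Test system: hTAAR1-expressing CHO RD-HGA16 cells, Gα16-coupled; Probe or stimulus: EC80 β-phenethylamine stimulus; Compound dosing: single nominal final test compound concentration of 3 µM; Timing: 140 s kinetic read after compound, 140 s after agonist; Signal: Fluo-8 calcium-sensitive fluorescence; Measure: % inhibition of agonist calcium response; Controls: DMSO and EC80 PEA controls.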
TAAR1 ag: human TAAR1 agonists, primary screen, Fluo-8 calcium fluorescence, CHO RD-HGA16 cells. vehicle wells 0%, saturating PEA agonist 100%. activation, % at 3 µM. 0.99% of 360,000 active. AID 624467, 2012;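 active = activation above the mean activation of all test compounds in the run plus 3 SD, cut at about 38% in these data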
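System: CHO-derived RD-HGA16 cells with stable Gα16 and human TAAR1. Times: 17-24 h plating, Fluo-8 75 min 37 °C, 30 min RT. Measured by: calcium-sensitive Fluo-8 signal, excitation 470-495, emission 515-575 nm. Read-out basis: % activation relative to PEA EC100 response. Control set: DMSO and PEA EC100. Repeats: no replicates (n 1).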
TAAR1 ag confirm: human TAAR1 agonists, retest of hits, confirmation, Fluo-8 calcium fluorescence, CHO RD-HGA16 cells; AID 651783, 2012; shares compounds with TAAR1 ag; scaled: DMSO 0%, maximal phenethylamine 100%; activation, % at 3 µM; 82% of 2,400 active;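 active = activation above a cutoff set at the run's mean compound activation plus 3 SD, cut at about 39% in these data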
Ga16 ag counter: nonselective calcium mobilization agonists, CHO-Ga16 cells, counter-screen for hTAAR1 agonist project, cell-based, fluorescence, CHO-Ga16 parental line. Fluo-8 calcium fluorescence; normalized to maximal ATP response, DMSO zero. 50% of 2,400 active. activation, % at 3 µM. shares compounds with TAAR1 ag;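 active = activation above the run cutoff, the mean activation over all tested wells plus 3 SD, cut at about 12% in these data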;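 also: 0% = DMSO wells and 100% = maximal ATP response on the peak over basal ratio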
TAAR1 desensitize: TAAR1 desensitization by agonist hits, confirmation, counter-screen for TAAR1 agonist project, cell-based, fluorescence, tachyphylaxis; shares compounds with TAAR1 ag; CHO RD-HGA16 hTAAR1, Fluo-8 calcium, beta-PEA response inhibition; inhibition, % at 3 µM; 46% of 2,400 active; AID 651951, 2012;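 active = inhibition above the run cutoff, the mean inhibition of all test compounds plus 3 SD, cut at about 49% in these data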;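 also: beta-PEA stimulus applied at its EC80; loss of beta-PEA calcium signal after compound pretreatment read as receptor desensitization; 0% = DMSO with beta-PEA at EC80 and 100% = DMSO alone without agonist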
Ga16 antag count: inhibition of ATP-evoked calcium response in CHO-Ga16 cells, counter-screen for TAAR1 agonist project, cell-based, fluorescence; shares compounds with TAAR1 ag; CHO-Ga16 ATP-induced calcium, Fluo-8 fluorescence; inhibition, % at 3 µM; 39% of 2,400 active;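 active = inhibition above the plate's mean compound inhibition plus 3 SD, computed per plate, cut at about 22% in these data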;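 also: 0% = EC80 ATP with DMSO and 100% = DMSO wells without ATP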
* = called active by the depositor; · = no result given. Sampled rows, rich in hits. Any-hit rate of the full collection: about 4.6%.

SMILES	CHO parental Ca	OX1R antag-1	GPR7 antag	OX1R antag-2	TAAR1 antagonist	TAAR1 ag	TAAR1 ag confirm	Ga16 ag counter	TAAR1 desensitize	Ga16 antag count
COc1ccc(-c2cc(C(=O)NCC(C)C)no2)cc1	-6	20	-9	-7	42	72*	-1	2	77*	20
COc1ccc(N2C(=O)c3n[nH]c(C)c3C2c2ccccc2)cc1 (stereo not drawn)	·	·	·	·	-16	0	·	·	·	·
O=C(Nc1ccc(F)cc1)Nc1cccnc1	·	·	3	·	-4	64*	81*	6	48	5
CCOc1ccc(NS(=O)(=O)c2ccc(C(=O)NCC(c3ccco3)N3CCCCC3)cc2)cc1 (stereo not drawn)	·	·	·	·	31	84*	91*	41*	54*	38*
N#CC(Cc1cccs1)c1nc2ccccc2[nH]1 (stereo not drawn)	·	·	·	·	-3	1	·	·	·	·
Cc1ccc2nc(-c3ccccc3)cc(C(=O)N3CCc4ccccc4C3)c2c1	-7	6	-4	-26	17	72*	68*	2	25	20
CN1/C(=C/C=C(C#N)C#N)C(C)(C)c2ccccc21	-1	5	-1	-4	-22	-1	·	·	·	·
C/C(=N\Nc1ncnc2sc(C)c(C)c12)c1ccccn1	79*	34	6	90*	104*	135*	95*	95*	84*	86*
CC(=O)Nc1nc2nc(-c3ccccc3)cc(-c3ccccc3)n2n1	-15	28	3	-30	12	5	·	·	·	·
CCCCOc1ccc(N2C(=O)CC(N(CCc3ccccc3)C(=O)/C=C/C(=O)O)C2=O)cc1 (stereo not drawn)	-11	8	-8	-21	1	67*	78*	2	31	0
CCOC(=O)c1cc2c(=O)n3ccccc3nc2n(CCCOC)c1=NC(=O)c1cccnc1	0	47	1	-2	·	·	·	·	·	·
CC[C@H](C)C(C(=O)N1CCN(C(=O)OC(C)(C)C)CC1)n1cc(C(CC(C)C)NC(=O)OC(C)(C)C)nn1 (stereo partly drawn)	-22	22	7	-28	14	7	·	·	·	·
COc1cccc(C(=O)N[C@H](C(=O)N2CCC[C@H]2C(=O)NCc2ccccc2)c2ccccc2)c1	·	·	·	·	0	1	·	·	·	·
CCOC(=O)c1csc(NC(=O)CSc2nnnn2-c2ccc(OC)cc2)n1	-16	12	0	-20	-4	53*	30	16*	10	8
CCCCN(C)c1c(C)nc2ccc(C(=O)Nc3ccc(OC)c(OC)c3)cn12	·	·	·	·	16	63*	85*	48*	23	10
O=C1c2cccc3c(O)ccc(c23)C(=O)N1Cc1ccco1	·	·	-1	·	39	132*	158*	188*	74*	80*
